Rows were chosen to be rich in hits. Some 1.4% of all compounds tested hit in one or more screens of this group.
PG9 binder: small molecules binding HIV-1 gp120 antibody PG9; TR-FRET gp120-PG9 antibody binding; inhibition, % at 6.7 µM; hit rate 0.43% among 360,000; in the data active means inhibition above about 8.5%
Rev-erbA mod: Rev-erb alpha (human) modulation; AID 1259318; hit rate 0.79% among 370,000; Rev-erbα–FITC-DNA binding, fluorescence polarization, 90 min; P20393; activity, % at 10 µM;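 active means activity above about 14%, limit read from the data; passing the limit was not always enough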;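 further: 0% = DMSO wells with 35 nM protein and 100% = DMSO wells with 750 nM protein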
Target sequence (P20393 whole entry, looked up): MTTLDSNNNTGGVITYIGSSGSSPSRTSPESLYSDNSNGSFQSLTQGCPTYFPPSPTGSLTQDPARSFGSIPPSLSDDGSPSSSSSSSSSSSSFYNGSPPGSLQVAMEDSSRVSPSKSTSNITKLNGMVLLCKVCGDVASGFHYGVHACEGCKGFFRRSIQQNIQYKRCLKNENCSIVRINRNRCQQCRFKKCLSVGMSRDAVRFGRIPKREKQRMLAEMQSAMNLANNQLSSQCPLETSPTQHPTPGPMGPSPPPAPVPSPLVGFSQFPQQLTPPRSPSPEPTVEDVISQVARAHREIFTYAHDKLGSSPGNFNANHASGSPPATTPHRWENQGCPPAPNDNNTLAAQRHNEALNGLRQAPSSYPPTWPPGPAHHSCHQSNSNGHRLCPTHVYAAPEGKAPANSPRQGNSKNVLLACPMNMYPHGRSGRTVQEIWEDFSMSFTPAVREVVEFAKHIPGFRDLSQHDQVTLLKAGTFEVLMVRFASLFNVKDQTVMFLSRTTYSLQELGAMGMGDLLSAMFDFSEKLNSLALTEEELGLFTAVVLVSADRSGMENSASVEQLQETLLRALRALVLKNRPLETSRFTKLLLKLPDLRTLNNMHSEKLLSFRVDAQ
NR2E3 ag-1: human photoreceptor-specific nuclear receptor agonism; hit rate 0.35% among 360,000; Q9Y5X4; inhibition of corepressor binding, % at 3.98 µM; CHO-S Gal4-NCOR/VP16-NR2E3 two-hybrid, luciferase;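 active means inhibition above the mean of all tested compounds plus 3 SD, cut at about 70% in these data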;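 further: 0% = DMSO with NR2E3 transfected cells and 100% = cells lacking NR2E3 construct; higher means lower luciferase signal from less NR2E3 corepressor binding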
NR2E3 ag-2: activates human photoreceptor nuclear receptor NR2E3; Q9Y5X4; GST-NR2E3/biotin-RetCOR TR-FRET, 1536-well; inhibition of corepressor binding, % at 4.78 µM; hit rate 0.12% among 320,000;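 active means percent inhibition above the cutoff of mean plus 3 SD of all tested compounds, set per screening campaign, cut at about 20% in these data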;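 further: 0% = DMSO wells and 100% = biotin wells as full block of FRET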
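Material: NR2E3–RetCOR corepressor complex | Quantity: 1.35 nM GST-tagged NR2E3 final | Schedule: 5 h at 4 °C | Replication: Singlicate compound wells | Reagent: RetCOR corepressor, biotinylated, 7 nM | Controls: Biotin wells as high control, 0.6% DMSO wells as low control | Signal: TR-FRET, Eu(K)-anti-GST donor, streptavidin-D2 acceptor, ex 340, em 617/671 nm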
NR1D1 mod conf: confirmation of modulators of human Rev-erb alpha DNA binding; shares compounds with Rev-erbA mod; Rev-erb alpha FITC-DNA binding, fluorescence polarization, 90 min; activation, % at 25 µM; hit rate 61% among 3,000;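 active means activation at or above a set limit, or at least 3 SD above the negative control mean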;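 further: 0% = 35 nM protein with DMSO and 100% = 750 nM protein high control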
RORg counter: counter-screen for Rev-erb alpha modulators: RORgamma DNA binding; hit rate 8% among 910; shares compounds with Rev-erbA mod; AID 1259320; purified RORgamma protein-FITC-DNA binding, fluorescence polarization; IC50, µM;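 active means Compounds whose fitted half-maximal concentration for disrupting protein-DNA binding is below 10 micromolar; the record names Rev-erb in its text, so the target is in doubt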
* = called active by the depositor.

`O=C(Cc1ccccc1)Nc1ccc(SC(F)F)cc1` gave PG9 binder 0, Rev-erbA mod -1, NR2E3 ag-1 -79 and NR2E3 ag-2 -2.
CC(=O)N(C(C)=O)c1cccc(N(Cc2ccccc2)Cc2ccccc2)c1 was read as PG9 binder -2, Rev-erbA mod 6 and NR2E3 ag-1 -9.
COc1ccc2c(c1)cc(C(=O)N[C@@H](Cc1ccccc1)C(=O)N[C@@H](C)C(=O)O)n2C was read as PG9 binder -1, Rev-erbA mod 28*, NR2E3 ag-1 -33, NR2E3 ag-2 1 and NR1D1 mod conf -6.
Screening S=c1nc(C2COc3ccccc3O2)[nH][nH]1 (centres undefined) returned PG9 binder 0, Rev-erbA mod 3, NR2E3 ag-1 -64 and NR2E3 ag-2 -2.
Screening CCOc1cc(/C=C2\NC(=O)NC2=O)cc([N+](=O)[O-])c1O returned PG9 binder -34, Rev-erbA mod 19*, NR2E3 ag-1 12, NR2E3 ag-2 -25 and NR1D1 mod conf -2.
`c1ccc(Nc2ncnc3sccc23)cc1` gave PG9 binder -1, Rev-erbA mod 3, NR2E3 ag-1 -10 and NR2E3 ag-2 -1.
For Oc1ccccc1-c1nc(NCc2cccnc2)c2ccccc2n1 the results were PG9 binder 1, Rev-erbA mod 4, NR2E3 ag-1 -12 and NR2E3 ag-2 2.
N#Cc1c(N2CCOCC2)nsc1-c1ccc(C(F)(F)F)cc1 was read as PG9 binder 5, Rev-erbA mod 22*, NR2E3 ag-1 -28, NR2E3 ag-2 2 and NR1D1 mod conf 16.
`O=C(NCc1ccncc1)C(=O)NCC1OCCCN1S(=O)(=O)c1ccc(F)cc1` (centres undefined) gave PG9 binder -3, Rev-erbA mod -3, NR2E3 ag-1 0 and NR2E3 ag-2 0.
Screening COc1ccc(CCNc2nc3ccccc3n3nnnc23)cc1OC returned PG9 binder 0, Rev-erbA mod 30*, NR2E3 ag-1 -88, NR2E3 ag-2 0 and NR1D1 mod conf 22*.
O=c1c(-c2ccccc2)nc2ccccc2n1C(CCc1ccccc1)c1nc2ccccc2[nH]1 (centres undefined) was read as PG9 binder -2 and Rev-erbA mod -3.
Cc1cc(C)c2cc(C#N)c(N3CCCN(S(=O)(=O)c4ccccc4)CC3)nc2c1 was read as NR2E3 ag-2 7.
For O=c1[nH]c(/C=C/c2ccccc2OC(F)F)nc2c1cnn2-c1ccccc1 the results were PG9 binder 3, Rev-erbA mod 24*, NR2E3 ag-1 -16, NR2E3 ag-2 -3 and NR1D1 mod conf 5.
Screening Cc1nn(-c2ccc(Cl)cc2)c2sc(C(=O)c3c(N)n(C)c(=O)n(C)c3=O)cc12 returned PG9 binder 1, Rev-erbA mod 31*, NR2E3 ag-1 -6, NR2E3 ag-2 -1, NR1D1 mod conf 38* and RORg counter >40.
COc1ccc(-c2nn(-c3ccccc3)cc2/C=N/N=C(N)N)cc1OC was read as PG9 binder -1, Rev-erbA mod -3, NR2E3 ag-1 0 and NR2E3 ag-2 -1.
COc1ccc(C(=O)/C(C#N)=N/Nc2ccc([N+](=O)[O-])cc2)cc1 was read as PG9 binder 1, Rev-erbA mod 44*, NR2E3 ag-1 -59, NR2E3 ag-2 1, NR1D1 mod conf 36* and RORg counter >40.
`CCCCOc1ccc(C(=O)n2ccc3ccc(-c4ccc5ccn(Cc6ccc(OC)cc6)c5c4)cc32)cc1` gave Rev-erbA mod 35* and NR1D1 mod conf 6.
COCCN(Cc1cc2cc3c(cc2nc1Cl)OCO3)C(=O)Nc1ccc(OC)cc1 was read as PG9 binder -3, Rev-erbA mod 23, NR2E3 ag-1 -7 and NR2E3 ag-2 3.
For Cc1oc2cc3oc(=O)c4c(c3cc2c1C)CCC4 the results were PG9 binder 0, Rev-erbA mod 49*, NR2E3 ag-1 -18, NR2E3 ag-2 -2, NR1D1 mod conf 44* and RORg counter >40.
For CCOc1ccc2[nH]c3c(=O)n(CCC4=CCCCC4)cnc3c2c1 the results were PG9 binder -2, Rev-erbA mod 19*, NR2E3 ag-1 -14, NR2E3 ag-2 3 and NR1D1 mod conf 0.
For COc1cccc(CNC(=O)COC(=O)c2cccc(S(=O)(=O)N3CCN(C(C)=O)CC3)c2)c1 the results were PG9 binder -2, Rev-erbA mod 2, NR2E3 ag-1 -38 and NR2E3 ag-2 3.
For COc1ccc(C(=O)Nc2ccc(-c3ccc(NC(=O)c4ccc(OC)cc4)c(OC)c3)cc2OC)cc1 the results were PG9 binder 0, Rev-erbA mod 29*, NR2E3 ag-1 0, NR2E3 ag-2 0 and NR1D1 mod conf 5.
For CN(CC(=O)Nc1ccc(Cl)c(C(F)(F)F)c1)C(=O)C1CSC2(C)CCC(=O)N12 (centres undefined) the results were PG9 binder 0, Rev-erbA mod 4, NR2E3 ag-1 -21 and NR2E3 ag-2 4.
For O=C(NCCCn1ccnc1)c1cc(Cl)cc(Cl)c1 the results were PG9 binder -4, Rev-erbA mod 0, NR2E3 ag-1 17 and NR2E3 ag-2 4.
COc1ccc(-c2cc(-c3n[nH]c(=S)n3-c3cccc4ccccc34)[nH]n2)cc1 was read as PG9 binder -1, Rev-erbA mod -6, NR2E3 ag-1 42 and NR2E3 ag-2 4.
Screening O=C1CCCN1c1ccc(S(=O)(=O)Nc2cccnc2)cc1 returned PG9 binder -1, Rev-erbA mod 3, NR2E3 ag-1 -7 and NR2E3 ag-2 3.
`CCc1cccc(C)c1NC(=O)CSc1nc(-c2ccccc2F)nc2nc[nH]c12` gave PG9 binder 2, Rev-erbA mod 2, NR2E3 ag-1 -7 and NR2E3 ag-2 -14.
Cc1ccc(-n2nc(C)cc2N)c(C)c1 was read as PG9 binder -3, Rev-erbA mod -1, NR2E3 ag-1 -2 and NR2E3 ag-2 -2.
For CN(CCC#N)c1ccc(/C=C(\C#N)c2ccccn2)cc1 the results were PG9 binder -2, Rev-erbA mod 71*, NR2E3 ag-1 -116, NR2E3 ag-2 2, NR1D1 mod conf 75* and RORg counter >40.
CNC(=O)COC(=O)c1cc2c(C)nn(-c3ccc(F)cc3)c2s1 was read as PG9 binder 1, Rev-erbA mod 17*, NR2E3 ag-1 14, NR2E3 ag-2 0 and NR1D1 mod conf 14.
For CC1(C)Cc2c(sc(NC(=O)COc3ccc(Cl)cc3)c2C(N)=O)C(C)(C)N1 the results were PG9 binder 0, Rev-erbA mod 16*, NR2E3 ag-1 3, NR2E3 ag-2 2 and NR1D1 mod conf -1.
O=C(NC1CCCCCCC1)c1cc(-c2ccccn2)nc2ccccc12 was read as PG9 binder 0, Rev-erbA mod 41*, NR2E3 ag-1 4, NR2E3 ag-2 6 and NR1D1 mod conf 0.

Screening data deposited in PubChem BioAssay by several laboratories.
